CHRM4 antagonist = antagonists of human muscarinic M4 receptor (CHRM4). CHO-hM4 cells, ACh EC80, Fluo-8 calcium fluorescence. inhibition, % at 3 µM. 360,000 tested, 0.73% active. AID 624125;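 active means inhibition above its plate's cutoff, the mean inhibition of sample wells plus 3 SD, cut at about 27% in these data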;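 further: 0% = acetylcholine EC80 with DMSO and 100% = DMSO without agonist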
Target sequence (P08173 whole entry, looked up): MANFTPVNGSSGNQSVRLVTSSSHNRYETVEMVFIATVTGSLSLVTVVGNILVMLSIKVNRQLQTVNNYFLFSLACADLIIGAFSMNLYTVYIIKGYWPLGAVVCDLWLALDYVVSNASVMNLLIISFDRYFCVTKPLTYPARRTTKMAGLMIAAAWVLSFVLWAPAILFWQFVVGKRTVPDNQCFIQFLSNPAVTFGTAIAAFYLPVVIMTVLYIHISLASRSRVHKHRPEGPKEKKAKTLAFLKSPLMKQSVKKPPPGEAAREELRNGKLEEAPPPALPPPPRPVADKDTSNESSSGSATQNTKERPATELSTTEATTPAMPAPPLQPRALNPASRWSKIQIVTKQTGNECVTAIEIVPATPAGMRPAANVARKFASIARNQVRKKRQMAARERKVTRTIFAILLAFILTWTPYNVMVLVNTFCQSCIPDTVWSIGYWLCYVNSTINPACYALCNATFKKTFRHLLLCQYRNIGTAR
CHRM5 agonist = CHRM5 agonism in calcium assay | P08912 | CHO-K1 hM5 cells, Fluo-8 calcium fluorescence; 0% DMSO wells, 100% maximal acetylcholine response | activation, % at 3 µM | 360,000 tested, 0.19% active | AID 624037;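 active means activation above the run's mean over test compounds plus 3 SD, cut at about 23% in these data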;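 further: signal is peak over basal fluorescence ratio across the kinetic read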
M4 ag = CHRM4 agonism in calcium assay; P08173; CHO-K1 hM4/Gqi5, Fluo-8 calcium fluorescence; vehicle 0%, full acetylcholine response 100%; activation, % at 3 µM; 360,000 tested, 0.14% active;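 active means activation above the run mean over all test wells plus 3 SD, cut at about 32% in these data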;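 further: peak over basal fluorescence ratio per well then scaled between controls; 0% = DMSO wells and 100% = acetylcholine at EC100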
M5 PAM = positive allosteric modulators of human muscarinic M5 receptor. P08912. activation, % at 3 µM. 360,000 tested, 0.3% active. CHO-K1 hM5, Fluo-8 calcium, ACh EC20 PAM; 0% = ACh EC20, 100% = ACh EC100;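 active means activation above the run cutoff, the mean activation of all test compounds plus 3 SD, cut at about 18% in these data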
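Test system: CHO-K1 hM5 cells / Doses: single-point, 3 µM nominal / Times: Post-acetylcholine fluorescence recording 140 s / Technique: Fluo-8 calcium fluorescence / Measure: Max/basal fluorescence ratio as % of EC20–EC100 ACh window / Benchmarks: low control EC20 acetylcholine (0%), high control EC100 acetylcholine (100%) / Replicates: one well per compound, no replicates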
CHRM5 antagonist = CHRM5 antagonism in calcium assay. inhibition, % at 3 µM. CHO-hM5 cells, Fluo-8 calcium fluorescence, ACh EC80. P08912. 360,000 tested, 0.59% active;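 active means inhibition above a per-plate cutoff, the mean of that plate's test compounds plus 3 SD, cut at about 27% in these data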;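 further: 0% = acetylcholine EC80 with DMSO and 100% = DMSO without agonist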
M4 PAM = potentiates acetylcholine response at human M4 receptor; activation, % at 3 µM; CHO-K1 hM4/Gqi5, Fluo-8 calcium fluorescence, ACh EC20; 0% = ACh EC20, 100% = maximal ACh; 360,000 tested, 0.4% active; P08173; AID 624126;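 active means activation above its plate's cutoff, the mean activation of sample wells plus 3 SD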
Numbers without * were called inactive. The list is not random: actives were taken first. Their share in the collection is about 1.8%.

SMILES	CHRM4 antagonist	CHRM5 agonist	M4 ag	M5 PAM	CHRM5 antagonist	M4 PAM
Cn1ccnc1C1CCCCN1Cc1nc(-c2ccc3c(c2)OCO3)no1 (stereo not drawn)	26.6*	-20.6	-0.6	-26.3	14.9	-25.1
CNC(=S)NNC(=O)c1ccccc1F	-4.8	0.4	0.8	-2.4	1.8	5.3
Cc1ccc(C(=O)Sc2cccccc2=O)cc1	57.3*	3.0	8.0	-6.5	41.6*	-7.7
CCCN(CC1CC1)C(=S)NC(=O)c1cc(Br)ccc1Cl	-14.3	-6.2	0.5	-2.9	-3.3	6.7
Cc1ccc(C2CC(=O)c3cnc(NC(=O)c4ccco4)nc3C2)cc1 (stereo not drawn)	-14.0	-1.4	2.8	22.1*	-0.3	15.1*
C/C(=N/NC(=O)CNC(=O)c1ccccc1)c1ccc(C)cc1	-7.7	-2.2	1.8	-6.0	17.0	9.7
O=C(C1CCCCC1)N1CCC2CC1c1cc(N3CCCCC3)ccc12 (stereo not drawn)	37.2*	-1.7	2.9	-7.0	11.2	-12.7
COc1ccc(C2(C)NC(=O)N(CC(=O)NCc3ccccc3F)C2=O)cc1 (stereo not drawn)	-8.9	-2.1	2.0	-1.2	-3.4	4.5
COc1ccc(C(=O)NNC(=S)NC(=O)c2ccco2)cc1	-4.7	8.9	4.6	1.9	-3.8	0.8
CC(Oc1ccc2c3c(c(=O)oc2c1)CCC3)C(=O)NCc1cccnc1 (stereo not drawn)	15.8	-3.6	2.1	-3.8	14.6	18.8*
Cc1cc(/C=C2\NC(=O)NC2=O)c(C)n1-c1cccnc1	-7.5	-0.9	0.1	2.4	-4.5	5.3
CCCN1C(=O)CC(c2ccc(OC)c(OC)c2)C1=O (stereo not drawn)	0.5	5.2	1.9	0.2	-1.6	-1.9
O=c1oc(-c2ccccc2F)nc2scc(-c3ccccc3)c12	-0.2	0.6	0.1	3.1	7.9	-2.2
CN(Cc1cnn(C)c1)C(=O)CC1C(=O)NCCN1Cc1cccc(Oc2ccccc2)c1 (stereo not drawn)	3.7	-5.8	3.5	-14.0	32.4*	0.2
CCSc1nc(N)c(NC(=O)c2ccc(Br)o2)c(=O)[nH]1	8.3	-2.7	1.1	1.1	6.0	-2.7
CC1CCC(C(C)C)C(OCC[N+](C)(C)C)C1 (stereo not drawn)	98.9*	-7.5	1.4	-19.5	99.5*	-36.3
CC(C)N(CC#CC(O)(c1ccccc1)c1ccccc1)CCO	42.3*	-9.7	1.2	-19.4	41.7*	-18.5
CCN1CCN(C(=O)/C=C/c2ccc(OC)cc2)CC1	-23.5	-3.8	1.2	-0.6	4.6	12.4*
CC1CC(C)CN(S(=O)(=O)c2ccc(C(=O)OCC(=O)Nc3ccccc3)cc2)C1 (stereo not drawn)	3.3	0.9	0.8	1.2	3.4	2.3
CCC(C)N(C)Cc1cccc(C2(O)CCN(S(=O)(=O)c3ccc(F)c(C)c3)CC2)c1 (stereo not drawn)	66.2*	-7.5	0.3	-19.4	20.0	-40.5
CCOC(=O)/C(=C/c1c2ccccc2cc2ccccc12)NC(=O)c1ccccc1	-2.2	-5.2	-0.7	-8.7	-4.5	-9.5
COc1ccccc1NS(=O)(=O)c1ccc(C)c(C(=O)NCC(c2cccs2)N2CCOCC2)c1 (stereo not drawn)	-5.4	1.9	31.8	-2.5	9.8	4.3
O=C(COC(=O)C1CC2C=CC1C2)Nc1cccc(S(=O)(=O)N2CCCCC2)c1 (stereo not drawn)	3.0	5.2	16.8	-15.8	13.4	-14.9
Cc1ccccc1SCC(=O)OCC(=O)Nc1sccc1C(N)=O	30.7*	8.9	18.5	-19.5	39.6*	-12.1

Bioassay records: PubChem BioAssay, The Scripps Research Institute Molecular Screening Center
